Measurements: ChEMBL document CHEMBL2040849, “Synthesis and antimicrobial evaluation of 3-methanone-6-substituted-benzofuran derivatives” (2012)
Converted amounts (≈) assume the structure as drawn.

Experiments:
Format in all cases: functional
[1] = test system: Staphylococcus aureus; assay: Antibacterial activity against Staphylococcus aureus ATCC 29213 after 24 hrs by microtiter broth dilution method; settings: ATCC 29213, 24 h
Method in brief: (§1)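 Compounds dissolved in DMSO and serially diluted by microtiter broth dilution following NCCLS guidance. Plates incubated at 37 °C for 24 h. MIC80 (ug/mL) taken as the lowest concentration inhibiting visible growth. Ceftazidime, cefotaxime, cefradine and sodium penicillin served as reference drugs.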

[2] = test system: Staphylococcus aureus; assay: Antibacterial activity against methicillin-resistant Staphylococcus aureus ATCC 700699 after 24 hrs by microtiter broth dilution method; settings: ATCC 700699, 24 h
Method in brief: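 Compounds dissolved in DMSO and serially diluted in microtiter broth following NCCLS guidance. Plates were incubated at 37 °C for 24 h. MIC80 was read as the lowest concentration inhibiting visible growth of the organism, in µg/mL.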

[3] = test system: Pseudomonas aeruginosa; assay: Antibacterial activity against Pseudomonas aeruginosa ATCC 49189 after 24 hrs by microtiter broth dilution method; settings: ATCC 49189, 24 h; method in brief: as §1
[4] = test system: Bacillus subtilis; assay: Antibacterial activity against Bacillus subtilis ATCC 33712 after 24 hrs by microtiter broth dilution method; settings: ATCC 33712, 24 h; method in brief: as §1
[5] = test system: Escherichia coli; assay: Antibacterial activity against Escherichia coli ATCC 11303 after 24 hrs by microtiter broth dilution method; settings: ATCC 11303, 24 h; method in brief: as §1

c1ccc(COc2ccc3cc(-c4ccccc4)oc3c2)cc1
MIC80 [1]: 100 µg/mL (≈ 333 µM)
MIC80 [2]: > 200 µg/mL
MIC80 [3]: 100 µg/mL (≈ 333 µM)
MIC80 [4]: 100 µg/mL (≈ 333 µM)
MIC80 [5]: > 200 µg/mL

COc1ccc(-c2cc3ccc(OCc4ccccc4)cc3o2)cc1
MIC80 [1]: > 200 µg/mL
MIC80 [2]: > 200 µg/mL
MIC80 [3]: > 200 µg/mL
MIC80 [4]: > 200 µg/mL
MIC80 [5]: > 200 µg/mL

Cc1ccc(-c2cc3ccc(OCc4ccccc4)cc3o2)o1
MIC80 [1]: > 200 µg/mL
MIC80 [2]: 12.5 µg/mL (≈ 41.1 µM)
MIC80 [3]: > 200 µg/mL
MIC80 [4]: > 200 µg/mL
MIC80 [5]: > 200 µg/mL

Oc1ccc2cc(-c3ccccc3)oc2c1
MIC80 [1]: 6.25 µg/mL (≈ 29.7 µM)
MIC80 [2]: 1.56 µg/mL (≈ 7.42 µM)
MIC80 [3]: 0.78 µg/mL (≈ 3.71 µM)
MIC80 [4]: 3.12 µg/mL (≈ 14.8 µM)
MIC80 [5]: 6.25 µg/mL (≈ 29.7 µM)

COc1ccc(-c2cc3ccc(O)cc3o2)cc1
MIC80 [1]: 1.56 µg/mL (≈ 6.49 µM)
MIC80 [2]: 0.78 µg/mL (≈ 3.25 µM)
MIC80 [3]: 1.56 µg/mL (≈ 6.49 µM)
MIC80 [4]: 1.56 µg/mL (≈ 6.49 µM)
MIC80 [5]: 3.12 µg/mL (≈ 13 µM)

Cc1ccc(-c2cc3ccc(O)cc3o2)o1
MIC80 [1]: 1.56 µg/mL (≈ 7.28 µM)
MIC80 [2]: 3.12 µg/mL (≈ 14.6 µM)
MIC80 [3]: 0.78 µg/mL (≈ 3.64 µM)
MIC80 [4]: 1.56 µg/mL (≈ 7.28 µM)
MIC80 [5]: 3.12 µg/mL (≈ 14.6 µM)

Cc1oc(-c2ccccc2)nc1CCOc1ccc2cc(-c3ccccc3)oc2c1
MIC80 [1]: > 200 µg/mL
MIC80 [2]: > 200 µg/mL
MIC80 [3]: > 200 µg/mL
MIC80 [4]: > 200 µg/mL
MIC80 [5]: > 200 µg/mL

COc1ccc(-c2cc3ccc(OCCc4nc(-c5ccccc5)oc4C)cc3o2)cc1
MIC80 [1]: > 200 µg/mL
MIC80 [2]: > 200 µg/mL
MIC80 [3]: > 200 µg/mL
MIC80 [4]: 50 µg/mL (≈ 118 µM)
MIC80 [5]: > 200 µg/mL

CC(=O)c1c(-c2ccc(C)o2)oc2cc(OCCc3nc(-c4ccccc4)oc3C)ccc12
MIC80 [1]: > 200 µg/mL
MIC80 [2]: > 200 µg/mL
MIC80 [3]: > 200 µg/mL
MIC80 [4]: > 200 µg/mL
MIC80 [5]: > 200 µg/mL

COc1ccc(-c2oc3cc(OCCc4nc(-c5ccccc5)oc4C)ccc3c2C(C)=O)cc1
MIC80 [1]: > 200 µg/mL
MIC80 [2]: > 200 µg/mL
MIC80 [3]: > 200 µg/mL
MIC80 [4]: > 200 µg/mL
MIC80 [5]: > 200 µg/mL

Cc1ccc(-c2oc3cc(OCCc4nc(-c5ccccc5)oc4C)ccc3c2C(=O)c2ccco2)o1
MIC80 [1]: > 200 µg/mL
MIC80 [2]: > 200 µg/mL
MIC80 [3]: > 200 µg/mL
MIC80 [4]: > 200 µg/mL
MIC80 [5]: > 200 µg/mL

Cc1ccc(-c2oc3cc(OCCc4nc(-c5ccccc5)oc4C)ccc3c2C(=O)c2ccc(C(F)(F)F)cc2)o1
MIC80 [1]: > 200 µg/mL
MIC80 [2]: > 200 µg/mL
MIC80 [3]: > 200 µg/mL
MIC80 [4]: > 200 µg/mL
MIC80 [5]: > 200 µg/mL

COc1cc(C(=O)c2c(-c3ccc(C)o3)oc3cc(OCCc4nc(-c5ccccc5)oc4C)ccc23)cc(OC)c1OC
MIC80 [1]: 12.5 µg/mL (≈ 21.1 µM)
MIC80 [2]: > 200 µg/mL
MIC80 [3]: > 200 µg/mL
MIC80 [4]: > 200 µg/mL
MIC80 [5]: > 200 µg/mL

CC(=O)c1c(-c2ccc(C)o2)oc2cc(O)ccc12
MIC80 [1]: 6.25 µg/mL (≈ 24.4 µM)
MIC80 [2]: 6.25 µg/mL (≈ 24.4 µM)
MIC80 [3]: 12.5 µg/mL (≈ 48.8 µM)
MIC80 [4]: 12.5 µg/mL (≈ 48.8 µM)
MIC80 [5]: 12.5 µg/mL (≈ 48.8 µM)

COc1ccc(-c2oc3cc(OCCc4nc(-c5ccccc5)oc4C)ccc3c2C(=O)/C=C/c2cc(OC)c(OC)c(OC)c2)cc1
MIC80 [1]: > 200 µg/mL
MIC80 [2]: > 200 µg/mL
MIC80 [3]: > 200 µg/mL
MIC80 [4]: > 200 µg/mL
MIC80 [5]: > 200 µg/mL

COc1cc(/N=C/c2c(-c3ccccc3)oc3cc(OCCc4nc(-c5ccccc5)oc4C)ccc23)cc(OC)c1OC
MIC80 [1]: 3.12 µg/mL (≈ 5.3 µM)
MIC80 [2]: > 200 µg/mL
MIC80 [3]: > 200 µg/mL
MIC80 [4]: > 200 µg/mL
MIC80 [5]: > 200 µg/mL

COc1cc(NCc2c(-c3ccccc3)oc3cc(OCCc4nc(-c5ccccc5)oc4C)ccc23)cc(OC)c1OC
MIC80 [1]: > 200 µg/mL
MIC80 [2]: > 200 µg/mL
MIC80 [3]: > 200 µg/mL
MIC80 [4]: > 200 µg/mL
MIC80 [5]: > 200 µg/mL

CO/N=C(\C(=O)N[C@@H]1C(=O)N2C(C(=O)O)=C(COC(C)=O)CS[C@H]12)c1csc(N)n1 [CEFOTAXIME]
MIC80 [1]: 3.12 µg/mL (≈ 6.85 µM)
MIC80 [2]: 3.12 µg/mL (≈ 6.85 µM)
MIC80 [4]: 0.78 µg/mL (≈ 1.71 µM)
MIC80 [5]: > 200 µg/mL

CC(C)(O/N=C(\C(=O)N[C@@H]1C(=O)N2C(C(=O)[O-])=C(C[n+]3ccccc3)CS[C@H]12)c1csc(N)n1)C(=O)O [CEFTAZIDIME]
MIC80 [1]: 0.78 µg/mL (≈ 1.43 µM)
MIC80 [2]: 12.5 µg/mL (≈ 22.9 µM)
MIC80 [3]: 12.5 µg/mL (≈ 22.9 µM)
MIC80 [4]: 6.25 µg/mL (≈ 11.4 µM)
MIC80 [5]: > 200 µg/mL

CC1=C(C(=O)O)N2C(=O)[C@@H](NC(=O)[C@H](N)C3=CCC=CC3)[C@H]2SC1 [CEPHRADINE]
MIC80 [1]: > 200 µg/mL
MIC80 [2]: > 200 µg/mL
MIC80 [3]: > 200 µg/mL
MIC80 [4]: 50 µg/mL (≈ 143 µM)
MIC80 [5]: 25 µg/mL (≈ 71.5 µM)

CC1(C)S[C@@H]2[C@H](NC(=O)Cc3ccccc3)C(=O)N2[C@H]1C(=O)[O-].[Na+] [PENICILLIN G SODIUM]
MIC80 [1]: 3.12 µg/mL
MIC80 [2]: 3.12 µg/mL
MIC80 [4]: < 0.39 µg/mL
MIC80 [5]: 0.78 µg/mL
